Data taken from ChEMBL document CHEMBL3612059, “Synthesis of 1,2-benzisoxazole tethered 1,2,3-triazoles that exhibit anticancer activity in acute myeloid leukemia cell lines by inhibiting histone deacetylases, and inducing p21 and tubulin acetylation” (Bioorg Med Chem, 2015).
Calls of active or inactive are those of the source. The calls are words filed in the database; no cut-off is given here.

Assays:
MV4-11 [1] = assay: Cell cycle arrest in human MV4-11 cells assessed as accumulation at G2/M phase after 72 hrs by propidium iodide staining-based flow cytometric analysis; format: functional
Summary of the method: (§1)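 Cells in RPMI with 10 % FBS at 37 °C, 5 % CO₂; treated up to 72 h, washed in cold PBS, fixed in -20 °C-precooled 70 % ethanol at 4 °C. Stained with 50 µg/ml PI, 1 % Triton X-100 and 20 µg/ml RNase A in PBS, 30 min, 37 °C, dark. Cell-cycle phases read by flow cytometry; three independent experiments, mean ± SD.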

MV4-11 [2] = assay: Upregulation of p21 protein expression in human MV4-11 cells by Western blot analysis; format: functional, cell-based
MV4-11 [3] = assay: Induction of apoptosis in human MV4-11 cells assessed as early apoptotic cells at 5 uM after 72 hrs by Annexin V-FITC/propidium iodide staining-based flow cytometric analysis (reference value: 7%); format: functional
Summary of the method: (§2)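 100,000 cells per well treated with 2.5, 5.0 or 10 μM for 72 h. Washed in ice-cold Ca/Mg-free PBS, resuspended in 100 μl binding buffer, stained with 5 μl PI plus 3 μl annexin V-FITC for 15 min in the dark, then read immediately by flow cytometry. Quadrants scored as live, early apoptotic, late apoptotic and necrotic.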

MOLM-14 [4] = assay: Cell cycle arrest in human MOLM14 cells assessed as decrease in cells level at G1 phase after 72 hrs by propidium iodide staining-based flow cytometric analysis; format: functional; summary of the method: as §1
[5] = molecular target: T1, Protein deacetylase HDAC6 (Homo sapiens) (UniProt Q9UBN7); assay: Inhibition of HDAC6 in human MV4-11 cells assessed as increase in acetylation of tubulin at lysine 40 by Western blot analysis; format: cell-based
T1 sequence (whole entry): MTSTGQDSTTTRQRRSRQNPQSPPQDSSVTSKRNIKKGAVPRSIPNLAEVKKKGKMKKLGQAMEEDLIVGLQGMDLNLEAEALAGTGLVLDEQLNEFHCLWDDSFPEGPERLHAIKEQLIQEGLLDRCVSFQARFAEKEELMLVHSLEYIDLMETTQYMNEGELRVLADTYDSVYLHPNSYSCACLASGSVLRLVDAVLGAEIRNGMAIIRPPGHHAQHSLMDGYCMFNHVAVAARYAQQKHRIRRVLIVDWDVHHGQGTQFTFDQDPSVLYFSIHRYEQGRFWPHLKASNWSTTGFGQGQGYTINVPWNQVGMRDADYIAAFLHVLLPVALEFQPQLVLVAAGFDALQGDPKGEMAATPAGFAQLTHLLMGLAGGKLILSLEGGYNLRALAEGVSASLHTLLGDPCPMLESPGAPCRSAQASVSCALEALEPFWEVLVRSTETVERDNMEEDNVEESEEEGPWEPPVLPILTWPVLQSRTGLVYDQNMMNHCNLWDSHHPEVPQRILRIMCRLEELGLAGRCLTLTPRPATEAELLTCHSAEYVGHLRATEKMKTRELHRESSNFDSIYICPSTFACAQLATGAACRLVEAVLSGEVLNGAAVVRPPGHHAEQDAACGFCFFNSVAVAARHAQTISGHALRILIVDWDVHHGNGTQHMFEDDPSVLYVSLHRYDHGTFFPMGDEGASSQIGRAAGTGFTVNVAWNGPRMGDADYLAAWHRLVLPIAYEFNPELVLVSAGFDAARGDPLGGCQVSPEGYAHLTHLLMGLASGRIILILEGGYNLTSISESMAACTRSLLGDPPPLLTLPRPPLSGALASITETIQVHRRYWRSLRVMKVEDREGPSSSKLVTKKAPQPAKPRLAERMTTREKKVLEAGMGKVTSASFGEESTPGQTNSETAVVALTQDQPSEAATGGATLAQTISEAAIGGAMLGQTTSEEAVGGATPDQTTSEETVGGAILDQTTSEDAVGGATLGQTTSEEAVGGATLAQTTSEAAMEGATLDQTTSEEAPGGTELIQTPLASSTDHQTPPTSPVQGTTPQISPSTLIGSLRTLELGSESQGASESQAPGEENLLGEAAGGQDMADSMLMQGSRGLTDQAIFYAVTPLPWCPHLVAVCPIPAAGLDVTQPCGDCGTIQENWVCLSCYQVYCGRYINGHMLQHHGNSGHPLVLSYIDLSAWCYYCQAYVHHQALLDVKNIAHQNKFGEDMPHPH

MV4-11 [6] = assay: Induction of apoptosis in human MV4-11 cells assessed as late apoptotic cells at 5 uM after 72 hrs by Annexin V-FITC/propidium iodide staining-based flow cytometric analysis (reference value: 2%); format: functional; summary of the method: as §2
MOLM-14 [7] = assay: Induction of apoptosis in human MOLM14 cells assessed as necrotic cells at 5 uM after 72 hrs by Annexin V-FITC/propidium iodide staining-based flow cytometric analysis (reference value: 1%); format: functional; summary of the method: as §2
MOLM-13 (Homo sapiens) [8] = assay: Induction of apoptosis in human MOLM13 cells assessed as late apoptotic cells at 5 uM after 72 hrs by Annexin V-FITC/propidium iodide staining-based flow cytometric analysis (reference value: 7%)
MOLM-14 [9] = assay: Induction of apoptosis in human MOLM14 cells assessed as late apoptotic cells at 5 uM after 72 hrs by Annexin V-FITC/propidium iodide staining-based flow cytometric analysis (reference value: 2%); format: functional; summary of the method: as §2
[10] = Inhibition of cyclin D protein expression in human MOLM13 cells by Western blot analysis; format: functional, cell-based; conditions: MOLM-13
MOLM-13 (Homo sapiens) [11] = assay: Induction of apoptosis in human MOLM13 cells assessed as upregulation of cleaved PARP expression after 24 hrs by Western blot analysis
[12] = molecular target: T1, Protein deacetylase HDAC6 (Homo sapiens); assay: Inhibition of HDAC6 in human MOLM14 cells assessed as increase in acetylation of tubulin at lysine 40 by Western blot analysis; format: cell-based; conditions: MOLM-14
MOLM-14 [13] = assay: Induction of apoptosis in human MOLM14 cells assessed as necrotic cells at 10 uM after 72 hrs by Annexin V-FITC/propidium iodide staining-based flow cytometric analysis (reference value: 1%); format: functional; summary of the method: as §2
MOLM-13 (Homo sapiens) [14] = assay: Cytotoxicity against human MOLM13 cells assessed as cell viability after 24 to 96 hrs by MTT assay
MOLM-13 (Homo sapiens) [15] = assay: Cell cycle arrest in human MOLM13 cells assessed as accumulation at sub-G1 phase after 72 hrs by propidium iodide staining-based flow cytometric analysis
MOLM-13 (Homo sapiens) [16] = assay: Induction of apoptosis in human MOLM13 cells after 72 hrs by Annexin V-FITC/propidium iodide staining-based flow cytometric analysis
MV4-11 [17] = assay: Effect on total histone H3 protein expression in human MV4-11 cells by Western blot analysis; format: ADME, cell-based
Summary of the method: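 Histones acid-extracted from MV4-11 cells: Triton/EDTA buffer lysis, NaCl wash, then 0.24 M H₂SO₄ final on ice for 2 h and acetone precipitation. Protein measured by Bradford. 0.5 µg loaded on 4-20 % gradient gels and transferred to PVDF. Anti-histone H3 probed as loading control alongside anti-acetyl-H3 (1:1000 in 5 % milk, overnight, 4 °C); HRP secondary 1 h, ECL detection.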

inhibition [5]: Active | inhibition [12]: Active
SMILES: c1ccc(Oc2ccc(-c3cn(-c4noc5ccccc45)nn3)cc2)cc1
Activity (MV4-11 [1]): Active | Activity (MV4-11 [2]): Active | Activity (MV4-11 [3]): 16% | Activity (MOLM-14 [4]): Active | Activity (MV4-11 [6]): 20% | Activity (MOLM-14 [7]): 7% | Activity (MOLM-13 (Homo sapiens) [8]): 26% | Activity (MOLM-14 [9]): 28% | inhibition [10]: Dose-dependent effect | Activity (MOLM-13 (Homo sapiens) [11]): Dose-dependent effect | Activity (MOLM-14 [13]): 10% | Activity (MOLM-13 (Homo sapiens) [14]): Dose-dependent effect | Activity (MOLM-13 (Homo sapiens) [15]): Active | Activity (MOLM-13 (Homo sapiens) [16]): Dose-dependent effect | Activity (MV4-11 [17]): Non-toxic
